ChEMBL document CHEMBL1828544, “Structural modification of honokiol, a biphenyl occurring in Magnolia officinalis: the evaluation of honokiol analogues as inhibitors of angiogenesis and for their cytotoxicity and structure-activity relationship” (J Med Chem, 2011)
Calls of active or inactive are those of the source. The rule behind the calls is not given here.

Experiments:
A549 = assay: Antiproliferative activity against human A549 cells after 24 hrs by MTT assay; format: functional, cell-based; conditions: A549, 24 h
Summary of the method: (§1)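 Cells (5 × 10^3/well) kept at 37 °C, 5% CO2 and treated with varied compound concentrations for 24 h. MTT given for a further 3 h, precipitate dissolved in DMSO, absorbance taken at 570 nm. IC50 calculated from percentage growth relative to untreated control.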

HUVEC [1] = assay: Antiangiogenic activity against human HUVEC cells assessed as inhibition of tube formation at 20 uM after 12 hrs by matrigel-based assay; format: functional
Summary of the method: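 HUVECs (1 × 10^4) in DMEM with compound (20 μM) plated on Matrigel that had set at 37 °C for 45 min; controls got DMEM alone. After 12 h at 37 °C, capillary networks were photographed and intact tubes counted in five random regions. Inhibition expressed as percentage of control.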

HUVEC [2] = assay: Antiproliferative activity against human HUVEC cells after 24 hrs by MTT assay; format: functional, cell-based
Summary of the method: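 Primary HUVECs grown on gelatin in M-199 with 20% FBS, 10 ng/mL bFGF, 2 ng/mL VEGF, 5% CO2, 37 °C. Cells (5 × 10^3/well) exposed to a range of compound concentrations for 24 h. MTT added for 3 h, formazan dissolved in DMSO, absorbance read at 570 nm. IC50 from percentage growth versus untreated control.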

Danio rerio [3] = species on record: Danio rerio; assay: Antiangiogenic activity in fli-1:enhanced GFP expressing transgenic zebrafish embryo assessed as inhibition of neovacularisation at 10 uM after 24 hrs relative to control; format: functional
Summary of the method: (§2)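 fli-1:EGFP transgenic zebrafish embryos sorted at about 6 hpf (6 per well), exposed in embryo water to compound at 5–40 μM for 24 h. Then anesthetized with 0.05% 2-phenoxyethanol, photographed and quantified.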

HepG2 = assay: Antiproliferative activity against human HepG2 cells after 24 hrs by MTT assay; format: functional, cell-based; conditions: HepG2, 24 h; summary of the method: as §1
HUVEC [4] = assay: Antimigratory activity against human HUVEC cells assessed as migration rate at 40 uM after 24 hrs by wound-healing assay relative to control; format: functional
Summary of the method: (§3)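 HUVEC monolayers grown overnight to confluence on 0.1% gelatin, scratched with pipet tips, washed, then kept in serum-free DMEM with compound (20 or 40 μM) for 24 h at 37 °C, 5% CO2; control serum-free DMEM. Migrated cells counted manually from images at 0 and 24 h, three random fields; three independent experiments, mean ± SE.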

Danio rerio [5] = species on record: Danio rerio; assay: Antiangiogenic activity in fli-1:enhanced GFP expressing transgenic zebrafish embryo assessed as inhibition of neovacularisation at 5 uM after 24 hrs relative to control; format: functional; summary of the method: as §2
[6] = Antiproliferative activity against mouse LL/2 cells after 24 hrs by MTT assay; format: functional, cell-based; conditions: Lewis lung carcinoma; summary of the method: as §1
Danio rerio [7] = species on record: Danio rerio; assay: Antiangiogenic activity in fli-1:enhanced GFP expressing transgenic zebrafish embryo assessed as inhibition of neovacularisation at 20 uM after 24 hrs relative to control; format: functional; summary of the method: as §2
HUVEC [8] = assay: Antimigratory activity against human HUVEC cells at 20 uM after 24 hrs by wound-healing assay; format: functional, cell-based; summary of the method: as §3
Danio rerio [9] = species on record: Danio rerio; assay: Antiangiogenic activity in fli-1:enhanced GFP expressing transgenic zebrafish embryo assessed as inhibition of neovacularisation at 40 uM after 24 hrs relative to control; format: functional; summary of the method: as §2

| SMILES | IC50 (A549) | inhibition at 20 µM (HUVEC [1]) | IC50 (HUVEC [2]) | inhibition (INH) (Danio rerio [3]) | IC50 (HepG2) | Migration rate relative to control (HUVEC [4]) | inhibition (INH) (Danio rerio [5]) | IC50 [6] | inhibition (INH) (Danio rerio [7]) | Activity (HUVEC [8]) | inhibition (INH) (Danio rerio [9]) | inhibition (Danio rerio [5]) | inhibition (Danio rerio [3]) |
| --- | --- | --- | --- | --- | --- | --- | --- | --- | --- | --- | --- | --- | --- |
| C=CCc1cc(C=O)c(O)c(-c2ccc(O)c(CC=C)c2)c1 | 43.6 µM | 41.2% | 46.2 µM | 25% | 32.9 µM | 34.2% | <25% | 65.3 µM | 25% | Active |  |  |  |
| C=CCc1ccc(O)c(-c2ccc(O)c(CC=C)c2)c1 [HONOKIOL] |  | 51.4% | 52.6 µM | 25% |  | 38.5% | <25% | 65.4 µM | 50% | Active |  |  |  |
| C=CCc1cc(-c2ccc(OC)cc2)cc(CC=C)c1O | 75.6 µM |  | > 100 µM | <25% | 69.2 µM |  |  | 60.3 µM | <25% |  | <25% | inactive |  |
| C=CC(C)(C)c1cc(-c2cccc([N+](=O)[O-])c2)ccc1O | 64 µM |  | 77 µM |  | 56 µM |  |  | 45.1 µM | <25% |  | <25% | inactive | inactive |
| C=CCc1cc(C=O)c(OCC)c(-c2ccc(OCC)c(CC=C)c2)c1 | 39 µM |  | 37.9 µM | <25% | 28.5 µM |  |  | 31.9 µM | <25% |  | <25% | inactive |  |
| C=CCc1ccc(O)c(-c2ccc(OC)c(CC=C)c2)c1 [METHYLHONOKIOL] |  | 34.9% | 55.8 µM | <25% | 55.3 µM | 54.2% | <25% | 68.8 µM | 25% | Active | 25% |  |  |
| C=CCc1ccc(OC(C)C)c(-c2ccc(O)c(CC=C)c2)c1 | 53.2 µM |  | 65.5 µM | <25% | 63.5 µM |  | <25% | 48.4 µM | <25% |  | <25% |  |  |
| C=CCc1cc(-c2cc(F)cc(F)c2)ccc1O | > 100 µM |  | 80 µM | <25% | > 100 µM |  | <25% | 78.2 µM | <25% |  | <25% |  |  |
| C=CCc1cc(C=O)c(OC)c(-c2ccc(OC)c(CC=C)c2)c1 | 42.6 µM |  | 39.1 µM | <25% | 53.9 µM |  | <25% | 40.8 µM | <25% |  | <25% |  |  |
| C=CCc1cc(-c2ccccc2)ccc1O | > 100 µM |  | > 100 µM |  | > 100 µM |  |  | > 100 µM |  |  |  |  |  |
| C=CCOc1ccc(-c2cccc([N+](=O)[O-])c2)cc1CC=C | > 100 µM |  | > 100 µM |  | > 100 µM |  |  | > 100 µM |  |  |  |  |  |
| C=CCc1ccc(OCCC)c(-c2ccc(O)c(CC=C)c2)c1 | 53.8 µM |  | 73.3 µM | <25% | 49.9 µM |  |  | 45.8 µM | <25% |  | <25% | inactive |  |
| C=CCc1cc(-c2cccc([N+](=O)[O-])c2)ccc1O | > 100 µM |  | > 100 µM |  | > 100 µM |  |  | > 100 µM |  |  |  |  |  |
| C=CCc1cc(-c2ccc(F)cc2)ccc1O | > 100 µM |  | > 100 µM |  | > 100 µM |  |  | > 100 µM |  |  |  |  |  |
| C=CCc1cc(-c2ccc(C(F)(F)F)cc2)ccc1O | 76 µM |  | 74 µM | <25% | 60.3 µM |  |  | 74.8 µM | <25% |  | <25% | inactive |  |
| C=CC(C)(C)c1cc(-c2ccc(OC)cc2)ccc1O | > 100 µM |  | > 100 µM |  | 91 µM |  |  | > 100 µM |  |  |  |  |  |
| C=CCc1ccc(O)c(-c2cccc([N+](=O)[O-])c2)c1 | > 100 µM |  | 79.1 µM | <25% | 62.3 µM |  |  | 61.4 µM | <25% |  |  | inactive |  |
| C=CCc1cc(-c2cccc([N+](=O)[O-])c2)cc(CC=C)c1O | 80 µM |  | > 100 µM | <25% | 80.5 µM |  |  | 56.5 µM | <25% |  | <25% | inactive |  |
| C=CCc1cc(-c2ccc(C(F)(F)F)cc2)ccc1OC | > 100 µM |  | > 100 µM |  | 89 µM |  |  | 78.8 µM |  |  |  |  |  |
| C=CCOc1ccc(-c2ccc(OC)cc2)cc1CC=C | > 100 µM |  | > 100 µM |  | > 100 µM |  |  | > 100 µM |  |  |  |  |  |
| C=CCc1ccc(O)c(-c2ccc(OC(C)C)c(CC=C)c2)c1 | 42.7 µM |  | 70.5 µM | <25% | 48.4 µM |  |  | 49.1 µM | <25% |  |  | inactive |  |
| C=CCc1cc(-c2cccc(OC)c2)ccc1O | > 100 µM |  | > 100 µM |  | > 100 µM |  |  | > 100 µM |  |  |  |  |  |
| C=CCc1cc(CO)c(O)c(-c2cc(CO)c(O)c(CC=C)c2)c1 | > 123 µM |  | > 100 µM |  | > 123 µM |  |  | > 123 µM |  |  |  |  |  |
| C=CCc1ccc(OCC)c(-c2ccc(OCC)c(CC=C)c2)c1 | > 124 µM |  | > 100 µM |  | > 124 µM |  |  | > 124 µM |  |  |  |  |  |
| C=CCc1ccc(O)c(-c2ccc(O)cc2)c1 | 76.2 µM |  | 64.3 µM | <25% | 89 µM |  |  | > 100 µM | <25% |  |  | inactive |  |
| C=CCc1cc(-c2ccccc2C(F)(F)F)ccc1O | 59.7 µM |  | 82 µM | <25% | 52.4 µM |  |  | 60.3 µM | <25% |  | <25% | inactive |  |
